# pIC50: −log10 of the molar value. Calls of active or inactive are those of the source. The calls are words filed in the database; no cut-off is given here.
# Key:
# [1] = Safety index, ratio of IC50 for cytotoxicity against human Ect1 cells assessed as reduction in cell viability to IC50 for antiproliferative activity against human HeLa cells assessed as reduction in cell viability incubated for 12 hrs by MTT assay; assay type: toxicity, cell-based; settings: Ect1 cells versus HeLa cells, read-out: Ratio IC50
# Outline: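 Safe index SI0 from MTT assay without irradiation: IC50 in Ect1/E6E7 normal ectocervical cells divided by IC50 in HeLa cells.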
# HeLa [2] = assay: Antiproliferative activity against human HeLa cells assessed as reduction in cell viability preincubated for 12 hrs followed by 4 Gy irradiation and measured after 60 hrs by MTT assay; assay type: functional, cell-based; settings: light or radiation study
# Outline: (§1)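 MTT viability assay in HeLa cancer cells, with the test agent alone (0 Gy) or combined with 4 Gy X-rays. IC50 values are in μM. Sensitivity enhancement ratio = IC50(0 Gy)/IC50(4 Gy).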
# HeLa [3] = assay: Ratio of IC50 for antiproliferative activity against human HeLa cells assessed as reduction in cell viability incubated for 12 hrs to IC50 for antiproliferative activity against human HeLa cells assessed as reduction in cell viability preincubated for 12 hrs followed by 4 Gy irradiation and measured after 60 hrs by MTT assay; assay type: functional; outline: as §1
# HeLa [4] = assay: Inhibition of cell migration in human HeLa cells assessed as reduction in migration velocity at 1 uM after 24 hrs by phase contrast microscopic analysis; assay type: functional, cell-based
# Outline: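 Wound-healing scratch assay on HeLa monolayers, compound with or without 4 Gy X-rays; wound closure recorded by phase-contrast microscopy at set times; migrated cells counted manually; mean ± SD of three independent experiments.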
# HeLa [5] = assay: Induction of mitochondrial dysfunction in human HeLa cells assessed as mitochondrial fission at 1 uM after 24 hrs by DAPI staining based fluorescence microscopic analysis; assay type: functional, cell-based
# Outline: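 HeLa cells treated with 1 μM compound, without or with 4 Gy X-rays; mitochondrial morphology imaged by fluorescence microscopy after MitoTracker and DAPI co-staining.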
# HeLa [6] = assay: Effect on dihydrofolate reductase protein expression in human HeLa cell lysates at 1 to 2 uM by Western blot analysis; assay type: functional, cell-based
# HeLa [7] = assay: Antiproliferative activity against human HeLa cells assessed as reduction in cell viability incubated for 12 hrs by MTT assay; assay type: functional, cell-based; outline: as §1
# HeLa [8] = assay: Induction of cell cycle arrest in human HeLa cells assessed as accumulation at G1 phase at 1 uM after 48 hrs by propidium iodide staining based flow cytometric analysis (reference value: 40.7%); assay type: functional
# Dihydrofolate reductase = target: T1, Dihydrofolate reductase (Homo sapiens, UniProt P00374); assay: Inhibition of recombinant human DHFR using dihydrofolate as substrate in presence of NADPH
# T1 sequence (P00374 whole entry): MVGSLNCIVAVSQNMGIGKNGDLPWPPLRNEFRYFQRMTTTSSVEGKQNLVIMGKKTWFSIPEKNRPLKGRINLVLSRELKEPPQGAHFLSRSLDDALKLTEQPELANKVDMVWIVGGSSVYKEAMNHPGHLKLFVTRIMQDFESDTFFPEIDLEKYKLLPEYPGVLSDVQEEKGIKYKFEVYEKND
# HeLa [9] = assay: Induction of apoptosis in human HeLa cells assessed as caspase-8 activation at 1 uM using […] as substrate after 12 hrs by fluorescence based assay relative to control; assay type: functional
# Outline: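 Caspase-3 and caspase-8 activities were measured in HeLa cells after 12 h at 1 μM, without or with 4 Gy X-rays. Mean ± SD of three independent experiments.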
# [10] = Toxicity in BALB/c mouse xenografted with human HeLa cells assessed as liver damage at 4 mg/kg, iv administered for every 3 days for 21 days and measured after 24 hrs post last dose by H and E staining based light microscopic analysis; assay type: organism-based; settings: in vivo
# Outline: (§2)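 HeLa-tumor-bearing nude mice dosed at 4 mg/kg iv every 3 days for 21 days, alone or with X-rays; euthanized 24 h after last injection; heart, liver, lungs, kidneys and spleen sectioned and stained with H&E.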
# [11] = Toxicity in BALB/c mouse xenografted with human HeLa cells assessed as kidney damage at 4 mg/kg, iv administered for every 3 days for 21 days and measured after 24 hrs post last dose in presence of 4 Gy X-ray irradiation by H and E staining based light microscopic analysis; assay type: organism-based; settings: in vivo; outline: as §2
# HeLa [12] = assay: Antitumor activity against human HeLa cells xenografted in BALB/c mouse assessed as reduction in tumor growth at 4 mg/kg, iv administered for every 3 days for 21 days in presence of 4 Gy X-ray irradiation relative to control; assay type: functional; set-up: scale not given: the % may be the effect or the level left
# Outline: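 HeLa tumour-bearing nude mice were dosed at 4 mg/kg by tail-vein injection every 3 days over a 21-day period, with or without X-ray irradiation. Tumours were photographed and sectioned for H&E staining. Body weight was recorded over the 21 days.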
# [13] = Toxicity in BALB/c mouse xenografted with human HeLa cells assessed as kidney damage by measuring effect on BUN level at 4 mg/kg, iv administered every 3 days for 21 days in presence of 4 Gy X-ray irradiation; assay type: organism-based; settings: in vivo
# Outline: (§3)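 HeLa xenograft nude mice dosed at 4 mg/kg iv every 3 days over 21 days, alone or with X-rays; blood collected 24 h after last injection for serum biochemistry: ALT, AST (liver), BUN and uric acid (kidney).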
# [14] = Toxicity in BALB/c mouse xenografted with human HeLa cells assessed as liver damage by measuring effect on ALT level at 4 mg/kg, iv administered every 3 days for 21 days; assay type: organism-based; settings: in vivo; outline: as §3
# HeLa [15] = assay: Induction of reactive oxygen species generation in human HeLa cells incubated with DHE for 30 mins and measured up to 30 mins in presence of 4 Gy X-ray radiation by fluorescence microscopic analysis; assay type: functional, cell-based
# Outline: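 HeLa cells pretreated with compound, with or without 4 Gy X-rays, then incubated with dihydroethidium for 30 min; red superoxide-derived fluorescence imaged by fluorescence microscopy, with observation continued over a further 30 min.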
smiles,measurement,setting,value
Nc1nc(N)c2nc3c(nc2n1)-c1cccc2cccc-3c12,selectivity ratio at 12 h,[1],3.3
same,pIC50,HeLa [2],6.19
same,Ratio IC50,HeLa [3],3.3
same,inhibition,HeLa [4],Active
same,Activity,HeLa [5],Active
same,Activity,HeLa [6],Active
same,pIC50,HeLa [7],5.68
same,Activity,HeLa [8],38.7%
same,pIC50,Dihydrofolate reductase,6.09
same,Activity,HeLa [9],110%
same,Activity,[10],Non-Toxic
same,Activity,[11],Non-Toxic
same,Activity,HeLa [12],32%
same,Activity,[13],Non-Toxic
same,Activity,[14],Non-Toxic
same,Activity,HeLa [15],Active

# From ChEMBL document CHEMBL4622964, “Designing Dihydrofolate Reductase Inhibitors as X-ray Radiosensitizers to Reverse Radioresistance of Cervical Cancer” (ACS Med Chem Lett, 2020)
